Measured values from different studies.
Target: Cytochrome P450 2C8 (CYP2C8, Homo sapiens, UniProt P10632)
Effect on: enzyme activity
Mode: inhibitor

test | test system | setting | measurement | value | SMILES
– | – | – | IC50 | > 10000 nM | NS(=O)(=O)NCCNc1nonc1C(=NO)Nc1ccc(F)c(Br)c1
– | – | 30 min, pH 7.4 | IC50 | 566 nM | Ic1ccc(CSCn2ccnc2)cc1
– | human, liver microsomes | pH 7.4 | Ki | 1300 nM | Cc1cc(C)c2c(c1)[C@@H](N(Cc1cc(C(F)(F)F)cc(C(F)(F)F)c1)c1nnn(C)n1)CCCN2C[C@H]1CC[C@H](C(=O)O)CC1
– | human, liver microsomes | pH 7.4 | IC50 | 16000 nM | C[C@@H](c1ccc2nccn2c1)n1nnc2ncc(-c3cnn(C)c3)nc21
fluorescence | – | 15 min | IC50 | 3080 nM | Cc1cc2c(F)c(Oc3ncnn4cc(OC[C@@H](C)O)c(C)c34)ccc2[nH]1
– | human, liver microsomes | 20 min | IC50 | > 1100 nM | CCc1cc(/C(C)=N/OCc2ccc(C3CCCCC3)c(C(F)(F)F)c2)ccc1CN1CC(C(=O)O)C1
– | – | – | IC50 | 1000 nM | COc1ccn2c(Nc3ccccc3F)c(-c3ccncn3)nc2c1
– | human, liver microsomes | – | IC50 | 3900 nM | N#C[C@H](C[C@@H]1CCCNC1=O)NC(=O)[C@H](CC1CC1)NC(=O)c1cc2cccc(Cl)c2[nH]1
– | – | – | IC50 | 1000 nM | Cc1ccc2nc(-c3ccccc3)c(CNc3ccc(F)cc3)n2c1
– | human, liver microsomes | – | IC50 | > 30000 nM | C=CC(=O)Nc1cc(Nc2nccc(Nc3cc(Cl)c(F)cc3C(C)(C)O)n2)c(OC)cc1N1CC[C@@H](N(C)C)C1
